{"source": "ChEMBL document CHEMBL5705892", "about": "“MK-2206, an allosteric Akt inhibitor, enhances antitumor efficacy by standard chemotherapeutic agents or molecular targeted drugs in vitro and in vivo” (Mol Cancer Ther, 2010)", "key": {"BT-20": {"system": "BT-20", "test": "Synergistic antiproliferative activity against human BT-20 cells assessed as combination index at ED75 measured after 72 hrs in presence of docetaxel by celltiter-glo assay", "type": "functional", "in_short": "(§1)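 Cells grown in RPMI 1640 with 10% heat-inactivated FBS at 37°C, 5% CO₂. Seeded at 2 to 3 × 10³ per well; drugs added 24 h later. […] Viability read as cellular ATP by CellTiter-Glo. CI calculated by Chou–Talalay from median-effect plots at ED50, ED75 and ED90.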"}, "SK-BR-3": {"system": "SK-BR-3", "test": "Synergistic antiproliferative activity against human SK-BR-3 cells assessed as combination index at ED50 treated 24 hrs prior to lapatinib and measured after 72 hrs by celltiter-glo assay", "type": "functional", "conditions": "time 96 hrs"}, "NCI-H292 [1]": {"system": "NCI-H292", "test": "Antitumor activity against human NCI-H292 cells xenografted in CD-1 mouse assessed as tumor growth suppression at 360 mg/kg, po administered once a week for 2 weeks starting 2 hrs post-erlotinib treatment and measured twice a week during compound dosing by caliper method", "type": "functional, organism-based", "in_short": "(§2)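 Female CD1-nude mice carried s.c. NCI-H292 cells in Matrigel/PBS and were randomized at 0.2 cm³, n = 5. […] MK-2206 (30% Captisol) was given 2 h later at 120 mg/kg po on days 0, 2, 4, 7, 9, 11, or at 360 mg/kg on days 0 and 7. Control received vehicle. Caliper volume twice weekly.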"}, "NCI-H292 [2]": {"system": "NCI-H292", "test": "Antiproliferative activity against human NCI-H292 cells assessed as reduction in cell proliferation measured after 72 hrs by celltiter-glo assay", "type": "functional, cell-based", "conditions": "NCI-H292, 72 h", "in_short": "(§3)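 Cells in RPMI 1640 with 10% heat-inactivated FBS at 37°C and 5% CO₂ were seeded at 2 to 3 × 10³ per well. […] Growth was read as cellular ATP by CellTiter-Glo.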"}, "BT-474 [3]": {"system": "BT-474", "test": "Synergistic antiproliferative activity against human BT-474 cells assessed as combination index at ED90 preincubated for 24 hrs followed by compound washout and subsequent docetaxel addition and measured after 72 hrs by celltiter-glo assay", "type": "functional", "in_short": "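Sequential schedule. Cells were seeded at 2 to 3 × 10³ per well in RPMI 1640 with 10% FBS and dosed 24 h after plating. They were exposed to the Akt inhibitor for 24 h, washed free of it, then given docetaxel for a further 72 h. Fixed concentration ratios spanned each agent's IC₅₀. ATP was read by CellTiter-Glo, and Chou–Talalay CI was calculated at ED50, ED75 and ED90.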"}, "BT-474 [4]": {"system": "BT-474", "test": "Synergistic antiproliferative activity against human BT-474 cells assessed as combination index at ED50 measured after 72 hrs in presence of docetaxel by celltiter-glo assay", "type": "functional", "in_short": "as §1"}, "[5]": {"target": "RAC-alpha serine/threonine-protein kinase (Homo sapiens) (UniProt P31749)", "sequence (P31749 whole entry)": "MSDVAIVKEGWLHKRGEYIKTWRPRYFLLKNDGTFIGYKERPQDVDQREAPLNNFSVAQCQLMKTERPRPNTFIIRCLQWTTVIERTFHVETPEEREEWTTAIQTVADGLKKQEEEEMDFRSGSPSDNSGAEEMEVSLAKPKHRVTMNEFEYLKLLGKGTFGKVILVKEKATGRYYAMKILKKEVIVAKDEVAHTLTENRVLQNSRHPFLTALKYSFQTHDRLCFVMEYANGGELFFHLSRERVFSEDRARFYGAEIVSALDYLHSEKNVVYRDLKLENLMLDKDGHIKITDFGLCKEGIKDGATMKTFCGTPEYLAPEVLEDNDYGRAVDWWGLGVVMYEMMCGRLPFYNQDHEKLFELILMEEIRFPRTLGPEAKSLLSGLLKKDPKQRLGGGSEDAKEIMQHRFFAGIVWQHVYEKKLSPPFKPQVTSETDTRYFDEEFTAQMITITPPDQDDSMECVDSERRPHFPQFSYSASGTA", "test": "Inhibition of AKT in human A-431 cells assessed as reduction in AKT phosphorylation at S473 residue at 5 umol/L measured after 5 hrs in presence of erlotinib by Western blot analysis", "type": "cell-based", "conditions": "dose 5.0 µmol/L", "in_short": "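Cells were lysed in Tris-HCl pH 7.5, 150 mM NaCl, 1% Triton X-100 with protease and phosphatase inhibitors. Lysates were run on SDS-PAGE, transferred to nitrocellulose and probed with phospho-specific antibodies.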"}, "NCI-H358": {"system": "NCI-H358", "test": "Antiproliferative activity against human NCI-H358 cells assessed as reduction in cell proliferation measured after 72 hrs by celltiter-glo assay", "type": "functional, cell-based", "conditions": "NCI-H358, 72 h", "in_short": "as §3"}, "NCI-H292 [6]": {"system": "NCI-H292", "test": "Induction of apoptosis in human NCI-H292 cells assessed as increase in caspase-3/7 activity up to 3 umol/L measured after 48 hrs by caspase-glo 3/7 assay", "type": "functional, cell-based", "conditions": "dose <= 3.0 µmol/L", "in_short": "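Caspase-3/7 activity was measured by Caspase-Glo 3/7 and expressed as fold over DMSO vehicle control. The experiment was done twice.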"}, "PC-3": {"system": "PC-3", "test": "Antitumor activity against human PC-3 cells xenografted in CD1 nude mouse assessed as tumor growth inhibition at 120 mg/kg, po administered 3 times per week for 2 weeks starting 24 hrs post docetaxel treatment and measured during compound dosing by caliper method", "type": "functional, organism-based", "in_short": "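Male CD1-nude mice received s.c. PC-3 cells and were treated from day 25 after implant, at 0.2 cm³, n = 5. Docetaxel (0.73% ethanol in saline) was given at 5 mg/kg i.v. on day 0. MK-2206 (30% Captisol) was given at 120 mg/kg po on days 1, 3, 5, 8, 10, 12. Caliper volume twice weekly.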"}, "NCI-N87": {"system": "NCI-N87", "test": "Synergistic antiproliferative activity against human NCI-N87 cells assessed as combination index at ED75 measured after 72 hrs in presence of lapatinib by celltiter-glo assay", "type": "functional"}, "NCI-H292 [7]": {"system": "NCI-H292", "test": "Synergistic antiproliferative activity against human NCI-H292 cells assessed as combination index at ED50 measured after 72 hrs in presence of erlotinib by celltiter-glo assay", "type": "functional"}, "NCI-H23": {"system": "NCI-H23", "test": "Synergistic antiproliferative activity against human NCI-H23 cells assessed as combination index at ED90 measured after 72 hrs in presence of erlotinib by celltiter-glo assay", "type": "functional"}, "NCI-H292 [8]": {"system": "NCI-H292", "test": "Antitumor activity against human NCI-H292 cells xenografted in CD-1 mouse assessed as tumor growth suppression at 120 mg/kg, po administered 3 times per week for 2 weeks starting 2 hrs post-erlotinib treatment and measured twice a week during compound dosing by caliper method", "type": "functional, organism-based", "in_short": "as §2"}, "BT-474 [9]": {"system": "BT-474", "test": "Synergistic antiproliferative activity against docetaxel pretreated human BT-474 cells assessed as combination index at ED90 measured after 72 hrs by celltiter-glo assay", "type": "functional"}, "MDA-MB-468": {"system": "MDA-MB-468", "test": "Synergistic antiproliferative activity against human MDA-MB-468 cells assessed as combination index at ED90 measured after 96 hrs in presence of lapatinib by celltiter-glo assay", "type": "functional"}, "[10]": {"test": "Toxicity in human NCI-H460 cells xenografted CD1 nude mouse assessed as body weight loss at 120 mg/kg, po administered 3 times per week for 2 weeks measured on day 14 to 16", "type": "organism-based", "conditions": "in vivo, 336 h, time 14-16 day", "in_short": "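NCI-H460 cells in 50% Matrigel/PBS injected s.c. into flank of CD1-nude mice; randomized at mean tumour 0.2 cm³ (n = 5). MK-2206 in 30% Captisol, 120 mg/kg p.o. days 0, 2, 4, 7, 9, 11. Carboplatin 50 mg/kg i.v. in saline days 0 and 7 (from day 12 after implant), or gemcitabine 100 mg/kg i.v. in saline days 0 and 7 (from day 8). Body weight monitored.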"}, "NCI-H460": {"system": "NCI-H460", "test": "Antitumor activity against human NCI-H460 cells xenografted in CD1 nude mouse assessed as reduction in tumor volume at 120 mg/kg, po administered 3 times per week for 2 weeks by caliper method", "type": "functional, organism-based", "in_short": "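NCI-H460 cells were injected s.c. in Matrigel/PBS into CD1-nude mice (female in the carboplatin study). Mice were randomized at 0.2 cm³, n = 5. Carboplatin was given at 50 mg/kg or gemcitabine at 100 mg/kg, i.v. in saline, on days 0 and 7. MK-2206 (30% Captisol) was given at 120 mg/kg po on days 0, 2, 4, 7, 9, 11. Tumors measured by caliper twice weekly.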"}, "HCC1954": {"system": "HCC1954", "test": "Synergistic antiproliferative activity against lapatinib pretreated human HCC1954 cells assessed as combination index at ED90 measured after 72 hrs by celltiter-glo assay", "type": "functional"}, "[11]": {"target": "RAC-alpha serine/threonine-protein kinase (Homo sapiens) (UniProt P31749)", "test": "Inhibition of AKT in human HCC827 cells assessed as reduction in GSK3alpha/beta phosphorylation at S21/S9 residues at 5 umol/L measured after 5 hrs in presence of erlotinib by Western blot analysis", "type": "cell-based", "conditions": "dose 5.0 µmol/L"}}, "note": "Active and inactive are the calls of the source. No cut-off for these calls is given here."}
{"smiles": "Cl.NC1(c2ccc(-c3nc4ccn5c(=O)[nH]nc5c4cc3-c3ccccc3)cc2)CCC1", "values": [{"measurement": "CI75", "setting": "BT-20", "value": 0.7}, {"measurement": "CI50", "setting": "SK-BR-3", "value": 0.18}, {"measurement": "Activity", "setting": "NCI-H292 [1]", "value": "Active"}, {"measurement": "IC50", "setting": "NCI-H292 [2]", "value": 5.2, "unit": "µM"}, {"measurement": "CI90", "setting": "BT-474 [3]", "value": 1.6}, {"measurement": "CI50", "setting": "BT-474 [4]", "value": 1}, {"measurement": "inhibition", "setting": "[5]", "value": "Active"}, {"measurement": "IC50", "setting": "NCI-H358", "value": 13.5, "unit": "µM"}, {"measurement": "Activity", "setting": "NCI-H292 [6]", "value": "inactive"}, {"measurement": "TGI", "setting": "PC-3", "value": "Active"}, {"measurement": "CI75", "setting": "NCI-N87", "value": 0.55}, {"measurement": "CI50", "setting": "NCI-H292 [7]", "value": 0.44}, {"measurement": "CI90", "setting": "NCI-H23", "value": 0.68}, {"measurement": "Activity", "setting": "NCI-H292 [8]", "value": "Active"}, {"measurement": "CI90", "setting": "BT-474 [9]", "value": 0.3}, {"measurement": "CI90", "setting": "MDA-MB-468", "value": 0.18}, {"measurement": "Activity", "setting": "[10]", "value": "Non-Toxic"}, {"measurement": "Activity", "setting": "NCI-H460", "value": "Active"}, {"measurement": "CI90", "setting": "HCC1954", "value": 0.18}, {"measurement": "inhibition", "setting": "[11]", "value": "Active"}]}
